In test [1] the target is T1, Retinoic acid receptor beta (Homo sapiens) (UniProt P10826).
T1 sequence (whole entry): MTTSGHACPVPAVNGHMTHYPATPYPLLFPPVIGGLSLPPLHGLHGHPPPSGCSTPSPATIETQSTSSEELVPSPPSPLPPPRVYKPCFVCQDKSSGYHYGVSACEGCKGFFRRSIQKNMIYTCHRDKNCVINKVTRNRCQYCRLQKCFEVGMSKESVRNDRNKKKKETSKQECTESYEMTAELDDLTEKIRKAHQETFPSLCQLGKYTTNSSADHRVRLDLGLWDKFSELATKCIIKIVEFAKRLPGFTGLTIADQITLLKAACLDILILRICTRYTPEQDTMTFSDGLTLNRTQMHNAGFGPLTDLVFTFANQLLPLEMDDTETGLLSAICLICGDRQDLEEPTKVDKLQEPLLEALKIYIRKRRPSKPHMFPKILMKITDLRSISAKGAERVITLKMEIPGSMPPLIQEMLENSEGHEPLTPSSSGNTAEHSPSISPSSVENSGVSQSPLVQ
The test can be described thus: In vitro binding affinity towards Retinoic acid receptor beta evaluated relative to that of All-trans retinoic acids(Mean of ATRA IC50 = 0.52 nM).

Test [2] deals with HL-60. In words: Agonistic activity was evaluated by HL-60 cell differentiation activity. The class given is functional, Homo sapiens. In a few lines:
(§1)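 HL-60 cell differentiation was read out as CD11b expression, used as the differentiation marker.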

In test [3] the target is T2, Retinoic acid receptor gamma (Homo sapiens) (UniProt P13631).
T2 sequence (whole entry): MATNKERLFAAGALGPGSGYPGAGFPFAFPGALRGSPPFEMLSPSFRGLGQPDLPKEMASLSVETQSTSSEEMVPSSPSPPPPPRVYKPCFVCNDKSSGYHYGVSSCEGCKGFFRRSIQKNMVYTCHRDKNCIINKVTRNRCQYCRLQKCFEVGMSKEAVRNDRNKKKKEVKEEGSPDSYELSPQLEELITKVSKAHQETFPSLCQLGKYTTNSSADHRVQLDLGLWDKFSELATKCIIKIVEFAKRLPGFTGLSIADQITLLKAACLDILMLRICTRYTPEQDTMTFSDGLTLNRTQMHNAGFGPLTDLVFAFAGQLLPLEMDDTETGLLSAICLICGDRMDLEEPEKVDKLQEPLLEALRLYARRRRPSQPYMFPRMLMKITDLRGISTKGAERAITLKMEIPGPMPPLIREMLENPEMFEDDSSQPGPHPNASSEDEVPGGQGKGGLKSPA
The test can be described thus: In vitro binding affinity towards Retinoic acid receptor gamma evaluated relative to that of All-trans retinoic acids(Mean of ATRA IC50 = 0.42 nM).

In test [4] the target is T3, Retinoic acid receptor alpha (Homo sapiens) (UniProt P10276).
T3 sequence (whole entry): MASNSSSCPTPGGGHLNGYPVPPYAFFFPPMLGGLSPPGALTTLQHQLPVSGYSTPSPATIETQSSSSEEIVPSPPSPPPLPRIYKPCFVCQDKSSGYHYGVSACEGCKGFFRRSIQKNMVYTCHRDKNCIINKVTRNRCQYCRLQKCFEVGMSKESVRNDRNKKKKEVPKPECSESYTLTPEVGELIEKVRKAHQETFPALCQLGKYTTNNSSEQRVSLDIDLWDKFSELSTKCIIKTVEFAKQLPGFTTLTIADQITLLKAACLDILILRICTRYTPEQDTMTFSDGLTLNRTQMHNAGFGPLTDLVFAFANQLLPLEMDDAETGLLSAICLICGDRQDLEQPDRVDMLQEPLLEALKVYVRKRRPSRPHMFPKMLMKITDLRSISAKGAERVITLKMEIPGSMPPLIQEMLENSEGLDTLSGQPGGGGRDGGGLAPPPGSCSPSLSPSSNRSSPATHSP
In words: In vitro binding affinity towards Retinoic acid receptor alpha evaluated relative to that of All-trans retinoic acids(Mean of ATRA IC50 = 0.66 nM).

The target of test [5] is T3, Retinoic acid receptor alpha (Homo sapiens). The test can be described thus: Retinoid activity at Retinoic acid receptor alpha was evaluated relative to that of All-trans retinoic acids(Mean of ATRA EC50 = 1.06 nM). In outline:
(§2)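 Gene transcription was induced in a co-transfection transactivation assay at each RAR subtype. Full dose-response curves started from 0.1 nM. EC30 is the concentration giving 30% of the maximal observed response. The reported value is the mean of EC30/ATRA EC30. Activity was taken as not detectable when EC30 > 3000 nM.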

In test [6] the target is T1, Retinoic acid receptor beta (Homo sapiens). The test can be described thus: Retinoid activity at Retinoic acid receptor beta was evaluated relative to that of All-trans retinoic acids(Mean of ATRA EC50 = 1.02 nM). In a few lines: as §2
Test [7] addresses T2, Retinoic acid receptor gamma (Homo sapiens). The test can be described thus: Retinoid activity at Retinoic acid receptor gamma was evaluated relative to that of All-trans retinoic acids(Mean of ATRA EC50 = 0.26 nM). In a few lines: as §2
In test [8] the test system is HL-60. The test can be described thus: Agonistic activity was evaluated by HL-60 cell differentiation activity; Not detectable. The class given is functional, Homo sapiens. In outline: as §1
Test [9] deals with HL-60. In words: Antagonistic activity was evaluated in terms of inhibition of HL-60 cell differentiation activity by ATRA (10 nM). The class given is functional, cell-based. Particulars: Homo sapiens. In outline: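 HL-60 cells were induced to differentiate with ATRA (10 nM). Antagonism was scored as inhibition of that differentiation, read out as CD11b expression.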
Test [10] concerns the target T4, Retinoic acid receptor beta (Homo sapiens, UniProt P10826).
T4 sequence (P10826 whole entry): T1 sequence (whole entry)
The test can be described thus: Antagonistic activity was evaluated in terms of inhibition of Retinoic acid receptor beta transactivation by ATRA (50 nM); Not detectable. The class given is functional.

Test [11] has as its target T3, Retinoic acid receptor alpha (Homo sapiens). In words: Retinoid activity at Retinoic acid receptor alpha was evaluated relative to that of All-trans retinoic acids(Mean of ATRA EC50 = 1.06 nM); Not detectable. In a few lines: as §2
In test [12] the target is T5, Retinoic acid receptor alpha (Homo sapiens, UniProt P10276).
T5 sequence (P10276 whole entry): T3 sequence (whole entry)
The test can be described thus: Antagonistic activity was evaluated in terms of inhibition of Retinoic acid receptor alpha transactivation by ATRA (50 nM). The class given is functional.

Test [13] has as its target T6, Retinoic acid receptor gamma (Homo sapiens, UniProt P13631).
T6 sequence (P13631 whole entry): T2 sequence (whole entry)
The test can be described thus: Antagonistic activity was evaluated in terms of inhibition of Retinoic acid receptor gamma transactivation by ATRA (50 nM); Not detectable. The class given is functional.

The target in test [14] is T2, Retinoic acid receptor gamma (Homo sapiens). In words: In vitro binding affinity towards Retinoic acid receptor gamma evaluated relative to that of All-trans retinoic acids(Mean of ATRA IC50 = 0.42 nM); Not detectable.

Where only a bound is given, the exact number is not on record here.

These results are taken from ChEMBL document CHEMBL1134263, “Syntheses and evaluation of quinoline derivatives as novel retinoic acid receptor alpha antagonists” (Bioorg Med Chem Lett, 2001).

On to `CC(C)c1cccc2c(Cl)cc(-c3ccc(-c4ccc(C(=O)O)cc4)[nH]3)nc12`, for which the Relative IC50 came out at 79 in test [1], 251 in [3] and 1.3 in test [4]. Further, the ED30 in the test with HL-60 [2] came out at 100 nM. In addition, the Relative EC30 in test [5] is 1.9; in test [6], 17; in test [7], 1160.
As to `CCc1cc(-c2ccc(-c3ccc(C(=O)O)cc3)[nH]2)nc2c(C(C)C)cccc12`, the Relative IC50 in [1] worked out at 32; in test [3], 22; in [4], 0.7. Further, the Relative EC30 in test [5] was 2.5; in test [6], 22; in [7], 180. In addition, the ED30 in the test on HL-60 [8] is above 10000 nM. The compound further registered an IC50 in the test with HL-60 [9] of 17 nM.
In the case of `CC(C)c1cccc2c(-c3ccccc3)cc(-c3ccc(-c4ccc(C(=O)O)cc4)[nH]3)nc12`, the IC50 in test [10] is above 3000 nM; in test [12], 31.2 nM; in test [13], above 3000 nM; with HL-60 [9] it was 6.4 nM. In addition, the Relative EC30 in test [11] and in test [7] was above 3000 throughout. Further, the Relative IC50 in test [1] was found to be 535; in [3] it was 432; in test [4] it was 1.8. The compound also displayed an ED30 with HL-60 [8] above 10000 nM.
`Cc1cc(-c2ccc(-c3ccc(C(=O)O)cc3)[nH]2)nc2c(C(C)C)cccc12`: the results for the Relative IC50 in [1], in [3] and in [4] were 71, 141 and 1.7, respectively. This compound gave an ED30 in the test on HL-60 [2] of 100 nM. The Relative EC30 in test [5] is 2.8; in test [6], 16; in [7] it was 903.
With `CC(C)c1cccc2ccc(-c3ccc(-c4ccc(C(=O)O)cc4)[nH]3)nc12`, the results for the Relative IC50 in test [1], in [14] and in test [4] were 579, above 1000 and 5.7, respectively. In addition, in the test on HL-60 [2], the ED30 is 2500 nM. For the same compound, the Relative EC30 in test [5] stood at 3; in test [6], 97; in test [7] it was 5770.
For the compound `COc1cc(-c2ccc(-c3ccc(C(=O)O)cc3)[nH]2)nc2c(C(C)C)cccc12`, the Relative EC30 in test [11] was above 3000; in [6], 38; in [7] it was 4460. In addition, the values for the Relative IC50 in [1], in [3] and in test [4] were 475, 834 and 0.8, respectively. For the same compound, the ED30 in the test on HL-60 [8] was above 10000 nM. The compound further had an IC50 in the test on HL-60 [9] of 1.6 nM.

By IC50 is commonly meant the concentration needed to halve the response being measured.
